Measurements taken from ChEMBL document CHEMBL1255436, “Peptide fragments of a beta-defensin derivative with potent bactericidal activity” (Antimicrob Agents Chemother, 2010).
In brackets after ≈: the same amount, converted by molar mass. Activity calls are given as the source filed them. The rule behind the calls is not given here.

Columns and labels:
Burkholderia cenocepacia = assay: Antimicrobial activity against Burkholderia cenocepacia J2315 after 3 hrs by bactericidal assay; format: functional; conditions: J2315, 3 h
Staphylococcus aureus [1] = assay: Antimicrobial activity against Staphylococcus aureus ATCC 25923 after 3 hrs by bactericidal assay; format: functional; conditions: ATCC 25923, 3 h
Method in brief: (§1)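 Mid-log cultures grown in Iso-Sensitest broth, diluted to 1 × 10⁶–5 × 10⁶ CFU/ml in 10 mM potassium phosphate with 1% (vol/vol) Iso-Sensitest broth, pH 7.4. Peptides (monomer made by 10 mM DTT reduction overnight at room temperature, or dimer; oxidation state checked by MS) are incubated with 100 μl cells at 37°C for 3 h. Tenfold dilutions are plated and CFU counted next day. MBC is >99.99% killing, in duplicate on three occasions, taken as the mean. Mann-Whitney U test.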

Escherichia coli = assay: Antimicrobial activity against Escherichia coli ATCC 25922 after 3 hrs by bactericidal assay; format: functional; conditions: ATCC 25922, 3 h; method in brief: as §1
Pseudomonas aeruginosa [2] = assay: Antimicrobial activity against Pseudomonas aeruginosa PAO1 after 3 hrs by bactericidal assay; format: functional; conditions: PAO1, 3 h; method in brief: as §1
Staphylococcus aureus [3] = assay: Antibacterial activity against methicillin-resistant Staphylococcus aureus J2918 after 3 hrs by bactericidal assay; format: functional; conditions: J2918, 3 h; method in brief: as §1
Acinetobacter baumannii = assay: Antimicrobial activity against Acinetobacter baumannii ATCC 19606 after 3 hrs by bactericidal assay; format: functional; conditions: ATCC 19606 = CIP 70.34 = JCM 6841, 3 h; method in brief: as §1
Enterococcus faecalis = assay: Antimicrobial activity against Enterococcus faecalis ATCC 700802 after 3 hrs by bactericidal assay; format: functional; conditions: ATCC 700802, 3 h; method in brief: as §1
Pseudomonas aeruginosa [4] = assay: Antimicrobial activity against Pseudomonas aeruginosa PAO1 after 3 hrs by bactericidal assay in presence of 200 mM NaCl; format: functional, organism-based
Method in brief: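 Mid-log P. aeruginosa was grown in Iso-Sensitest broth and diluted in 10 mM potassium phosphate with 1% broth, pH 7.4, with sodium chloride added. Peptide dilutions were incubated with 1 × 10⁵ to 5 × 10⁵ CFU per 100 μl at 37°C for 3 h, then CFU were plated. MBC is >99.99% kill, the mean of duplicates from three independent runs.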

Pseudomonas aeruginosa [5] = assay: Antimicrobial activity against Pseudomonas aeruginosa PAO1 after 3 hrs by bactericidal assay in presence of 10 mM NaCl; format: functional; conditions: PAO1, 3 h
Method in brief: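 P. aeruginosa PAO1 at mid-log in Iso-Sensitest broth, diluted to 1 × 10⁶–5 × 10⁶ CFU/ml in 10 mM potassium phosphate/1% Iso-Sensitest broth, pH 7.4, with 10 mM NaCl added. Dimeric peptides are incubated with 100 μl cells at 37°C for 3 h, then plated as tenfold dilutions with CFU counted next day. MBC is >99.99% killing, from duplicates on three occasions. Mann-Whitney U test.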

Pseudomonas aeruginosa [6] = assay: Antimicrobial activity against Pseudomonas aeruginosa PAO1 assessed as bacterial killing at 16.5 uM after 3 hrs by bactericidal assay; format: functional, organism-based
Staphylococcus aureus [7] = assay: Stability of the compound in Staphylococcus aureus ATCC 25923 after 4 hrs by LC-MS analysis; format: ADME, organism-based
Method in brief: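 Peptide is incubated with S. aureus ATCC 25923 for 4 h. Peptide integrity is then assessed by LC-MS as peak area relative to the sample before incubation.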

Pseudomonas aeruginosa [8] = assay: Antimicrobial activity against Pseudomonas aeruginosa PAO1 at 20 uM; format: functional, organism-based
Staphylococcus aureus [9] = assay: Antimicrobial activity against Staphylococcus aureus ATCC 25923 at 20 uM; format: functional, organism-based

| Molecule | MBC (Burkholderia cenocepacia) | MBC (Staphylococcus aureus [1]) | MBC (Escherichia coli) | MBC (Pseudomonas aeruginosa [2]) | MBC (Staphylococcus aureus [3]) | MBC (Acinetobacter baumannii) | MBC (Enterococcus faecalis) | Activity (Pseudomonas aeruginosa [4]) | MBC (Pseudomonas aeruginosa [5]) | Activity (Pseudomonas aeruginosa [6]) | Stability (Staphylococcus aureus [7]) | Activity (Pseudomonas aeruginosa [8]) | Activity (Staphylococcus aureus [9]) |
| --- | --- | --- | --- | --- | --- | --- | --- | --- | --- | --- | --- | --- | --- |
| CC[C@H](C)[C@H](NC(=O)[C@H](CCCNC(=N)N)NC(=O)[C@H](C)NC(=O)[C@H](Cc1ccccc1)NC(=O)[C@H](Cc1ccccc1)NC(=O)[C@H](CCCCN)NC(=O)[C@H](CCCNC(=N)N)NC(=O)[C@H](CC(C)C)NC(=O)[C@@H](NC(=O)[C@H](CCCCN)NC(=O)[C@@H]1CCCN1C(=O)[C@H](CC(C)C)NC(=O)[C@@H](N)Cc1ccccc1)[C@H](C)O)C(=O)N[C@@H](CCCNC(=N)N)C(=O)NCC(=O)NCC(=O)N[C@@H](CCCNC(=N)N)C(=O)N[C@@H](C)C(=O)N[C@@H](C)C(=O)N[C@H](C(=O)N[C@@H](CC(C)C)C(=O)N[C@@H](CC(N)=O)C(=O)N[C@@H](C)C(=O)O)C(C)C | > 20 mg/L | > 205 mg/L | > 20 mg/L | > 48 mg/L | > 40 mg/L | > 22 mg/L | > 20 mg/L |  |  |  |  |  |  |
| CC[C@H](C)[C@@H]1NC(=O)[C@H](CCC(N)=O)NC(=O)[C@H](CCC(=O)O)NC(=O)[C@H](CCC(=O)O)NC(=O)[C@H](CCCCN)NC(=O)CNC(=O)[C@H](CC(C)C)NC(=O)[C@@H]2CSSC[C@@H](C(=O)N[C@@H](CCCNC(=N)N)C(=O)N[C@@H](CCCCN)C(=O)N[C@@H](CCCCN)C(=O)N[C@@H](CCCCN)C(=O)O)NC(=O)[C@@H]3CSSC[C@H](NC(=O)[C@H](Cc4ccccc4)NC(=O)[C@H](Cc4ccccc4)NC(=O)[C@H](CCCCN)NC(=O)[C@H](CCCNC(=N)N)NC(=O)[C@H](CC(C)C)NC(=O)[C@@H](NC(=O)[C@H](CCCCN)NC(=O)[C@@H]4CCCN4C(=O)[C@H](CC(C)C)NC(=O)[C@@H](N)Cc4ccccc4)[C@H](C)O)C(=O)N[C@@H](CCCNC(=N)N)C(=O)N[C@@H]([C@@H](C)CC)C(=O)N[C@@H](CCCNC(=N)N)C(=O)NCC(=O)NCC(=O)N[C@@H](CCCNC(=N)N)C(=O)N[C@@H](CSSC[C@H](NC(=O)[C@H](CCCNC(=N)N)NC(=O)CNC1=O)C(=O)N[C@@H](CO)C(=O)N[C@@H](CC(N)=O)C(=O)N[C@@H](CO)C(=O)NCC(=O)N[C@@H](CCCNC(=N)N)C(=O)N[C@@H](CCCCN)C(=O)N3)C(=O)N[C@@H](C)C(=O)N[C@@H](C(C)C)C(=O)N[C@@H](CC(C)C)C(=O)N[C@@H](CC(N)=O)C(=O)N2 | 0.6 mg/L (≈ 0.116 µM) | 1 mg/L (≈ 0.193 µM) | > 205 mg/L | 0.3 mg/L (≈ 0.0579 µM) | > 48 mg/L | 0.3 mg/L (≈ 0.0579 µM) | 1.2 mg/L (≈ 0.231 µM) |  |  |  |  |  |  |
| CC(C)C[C@H](NC(=O)[C@@H](NC(=O)[C@H](CCCCN)NC(=O)[C@@H]1CCCN1C(=O)[C@H](CC(C)C)NC(=O)[C@@H](N)Cc1ccccc1)[C@H](C)O)C(=O)N[C@@H](CCCNC(=N)N)C(=O)N[C@@H](CCCCN)C(=O)N[C@@H](Cc1ccccc1)C(=O)N[C@@H](Cc1ccccc1)C(=O)O | > 48 mg/L | 1.2 mg/L (≈ 0.925 µM) | 3 mg/L (≈ 2.31 µM) | 1.3 mg/L (≈ 1 µM) | 2.4 mg/L (≈ 1.85 µM) | 0.75 mg/L (≈ 0.578 µM) | 1.2 mg/L (≈ 0.925 µM) | Active |  |  |  |  |  |
| CC[C@H](C)[C@H](NC(=O)[C@H](CCC(N)=O)NC(=O)[C@H](CCC(=O)O)NC(=O)[C@H](CCC(=O)O)NC(=O)[C@H](CCCCN)NC(=O)CNC(=O)[C@H](CC(C)C)NC(=O)[C@H](C)NC(=O)[C@H](CC(N)=O)NC(=O)[C@H](CC(C)C)NC(=O)[C@@H](NC(=O)[C@H](C)NC(=O)[C@H](C)NC(=O)[C@H](CCCNC(=N)N)NC(=O)CNC(=O)CNC(=O)[C@H](CCCNC(=N)N)NC(=O)[C@H](NC(=O)[C@H](CCCNC(=N)N)NC(=O)[C@H](C)NC(=O)[C@H](Cc1ccccc1)NC(=O)[C@H](Cc1ccccc1)NC(=O)[C@H](CCCCN)NC(=O)[C@H](CCCNC(=N)N)NC(=O)[C@@H](N)CC(C)C)[C@@H](C)CC)C(C)C)C(=O)NCC(=O)N[C@@H](CCCNC(=N)N)C(=O)N[C@@H](C)C(=O)N[C@@H](CO)C(=O)N[C@@H](CC(N)=O)C(=O)N[C@@H](CO)C(=O)NCC(=O)N[C@@H](CCCNC(=N)N)C(=O)N[C@@H](CCCCN)C(=O)N[C@@H](CS)C(=O)N[C@@H](C)C(=O)N[C@@H](CCCNC(=N)N)C(=O)N[C@@H](CCCCN)C(=O)N[C@@H](CCCCN)C(=O)N[C@@H](CCCCN)C(=O)O |  | 1.4 mg/L (≈ 0.315 µM) | 2.5 mg/L (≈ 0.563 µM) | 0.7 mg/L (≈ 0.158 µM) | 2.5 mg/L (≈ 0.563 µM) |  | 1.25 mg/L (≈ 0.281 µM) | Active |  |  |  |  |  |
| H-AAVLNA-OH |  | > 83.5 mg/L |  | > 83.5 mg/L |  |  |  |  |  |  |  |  |  |
| H-AAVLNALGKEEQIGRASNSGRKCARKKK-OH |  | > 16.5 mg/L | > 10 mg/L | > 16.5 mg/L | > 10 mg/L | > 10 mg/L | > 5 mg/L |  |  |  |  |  |  |
| H-FFARIRGGRAAVLNALGKEEQIGRASNSGRKCARKKK-OH |  | 1.5 mg/L | 10 mg/L | 1.1 mg/L | 2.2 mg/L | 2.9 mg/L | 1.9 mg/L |  | 10 µM |  |  |  |  |
| H-GGRAAVLNALGKEEQIGRASNSGRKCARKKK-OH |  | > 15.2 mg/L | > 10 mg/L | > 15.2 mg/L | > 10 mg/L | > 10 mg/L | > 5 mg/L |  |  | inactive | Stable |  |  |
| H-IRGGRAAVLNALGKEEQIGRAS-OH | > 205 mg/L | > 48 mg/L | 38.6 mg/L | 1.2 mg/L | > 22 mg/L | 2.4 mg/L | 4.8 mg/L |  |  |  |  |  |  |
| H-LGKEEQIGRASNSGRKCARKKK-OH | > 22 mg/L | 1.2 mg/L |  | > 33 mg/L | > 205 mg/L | > 48 mg/L | 0.6 mg/L |  |  |  |  |  |  |
| H-LRKFFARIRGGR-OH | 16.5 mg/L | 12.1 mg/L |  |  | 7.1 mg/L | 19 mg/L | > 22 mg/L | Active |  |  |  |  |  |
| H-RGGRAAVLNA-OH | 38.6 mg/L | > 22 mg/L | 9.6 mg/L | 1.2 mg/L | 1.2 mg/L | > 205 mg/L | > 48 mg/L |  |  |  |  |  |  |
| H-RIRGGRAAVLNA-OH |  |  |  |  |  |  |  |  |  |  |  | inactive | inactive |
| H-RIRGGRAAVLNALGKEEQIGRASNSGRKCARKKK-OH |  | 5.9 mg/L | > 10 mg/L | 1.7 mg/L | > 10 mg/L | 2.5 mg/L | > 5 mg/L |  |  |  |  |  |  |
